An excerpt weighted towards active compounds, which were near 2.3% of everything screened.
PLAP act = activators of human placental alkaline phosphatase; purified PLAP enzyme, luminescent substrate read-out; active compounds read high; 96,000 tested, 1.2% active; P05187; activation fold at 20 µM; AID 696; in the data active = activation fold above about 2
Target sequence (P05187 whole entry, looked up): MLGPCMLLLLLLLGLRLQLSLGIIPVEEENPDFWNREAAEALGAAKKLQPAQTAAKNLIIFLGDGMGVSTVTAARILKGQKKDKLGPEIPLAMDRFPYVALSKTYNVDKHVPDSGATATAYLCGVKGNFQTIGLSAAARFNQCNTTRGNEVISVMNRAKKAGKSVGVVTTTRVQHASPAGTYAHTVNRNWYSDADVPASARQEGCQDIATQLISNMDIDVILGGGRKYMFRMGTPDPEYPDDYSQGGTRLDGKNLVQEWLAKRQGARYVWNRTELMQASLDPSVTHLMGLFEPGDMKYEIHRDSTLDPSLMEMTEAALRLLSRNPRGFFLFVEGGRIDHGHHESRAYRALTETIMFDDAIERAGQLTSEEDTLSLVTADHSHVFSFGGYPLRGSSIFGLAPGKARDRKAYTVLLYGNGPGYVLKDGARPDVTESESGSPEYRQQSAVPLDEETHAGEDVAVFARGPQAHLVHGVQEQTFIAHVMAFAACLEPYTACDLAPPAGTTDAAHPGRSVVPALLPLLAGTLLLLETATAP
HePTP inhibitor = inhibitors of human HePTP phosphatase | P35236 | recombinant HePTP phosphatase activity, OD absorbance | inhibition, % at 20 µM | 110,000 tested, 0.64% active | AID 521; in the data active = inhibition above about 50%
Ecoli tolC = growth inhibitors of E. coli BW25113 tolC mutant; AID 573; growth inhibition, % at 10 µM (by protocol); 65,000 tested, 2.2% active; OD615;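 active = growth inhibition at or above a cutoff equal to the mean over every tested compound plus 3 SD, cut at about 60% in these data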;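 note: growth measured after 20 h incubation at 37 °C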
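Material: E. coli BW25113 ΔtolC::kan, tolC deletion mutant strain. Measure: percent growth inhibition. Schedule: 37 °C, 20 h exposure. Doses: single-point testing at 10 µM. Signal: A615 absorbance measurement. Buffer or medium: kanamycin-containing LB broth (50 µg/mL).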
AP complement = orthogonal test for alternative complement pathway inhibitors. AID 1235. inhibition, % at 5 µM. 62,000 tested, 0.08% active. Human serum alternative complement pathway, LPS-coated ELISA, C3 deposition; tested in compound mixtures;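 active = inhibition above 30% in each of the two pooled mixtures holding the compound, so the lower value exceeds 30%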
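Test system: human serum alternative complement pathway, C3 deposition on LPS-coated wells; also added: Plate-bound LPS; doses: 5 µM per compound in ten-compound mixtures; schedule: 1 h at 37 °C; detection: Anti-C3 ELISA, OD 450 nm; evaluation: percent inhibition of C3 deposition onto LPS; repeats: two pool placements per compound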
E coli WT exp = blocks growth of wild type E. coli BW25113 | OD600 absorbance | growth inhibition, % at 100 µM | 98,000 tested, 0.15% active | AID 710;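 active = growth inhibition above about 50% at one test dose, limit read from the data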;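 note: growth measured after 20 h incubation at 37 °C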
Numbers stand for hits; i = inactive; nt = no result shown.

SMILES	PLAP act	HePTP inhibitor	Ecoli tolC	AP complement	E coli WT exp
COc1ccc(S(=O)(=O)Nc2cc3c(C(C)=O)c(C)oc3c3ccccc23)cc1	2	i	nt	nt	i
O=C1/C(=C\Nc2cc(Cl)ccc2O)CCc2ccccc21	nt	i	nt	nt	nt
O=C(CSc1ccccn1)Nc1ccc2c(c1)C(=O)c1ccccc1C2=O	nt	105.2	nt	nt	nt
Cc1cccc(N2C(=O)c3ccc(N)cc3C2=O)c1C	nt	i	nt	nt	nt
CCOc1ccccc1NC(=O)CN(c1ccc(C)cc1)S(C)(=O)=O	nt	i	nt	nt	nt
O=C1CS/C(=N\N=C\c2cccc(Br)c2)N1	nt	i	nt	nt	nt
CCOC(=O)c1cnc(-n2nc(C)cc2C)nc1NC1CCCCC1	i	i	100.0	i	i
Cc1cc(C(=O)CSc2nc3ccc(Cl)cc3[nH]2)c(C)n1C	2.1	i	i	i	i
Cc1cc(Cl)ccc1N(CC(=O)N=Nc1c(O)[nH]c2ccccc12)S(C)(=O)=O	2.1	nt	nt	nt	i
c1ccc(Cn2c(-c3ccco3)nc3nc4ccccc4nc32)cc1	i	i	i	i	i
Cn1c(CNc2ccccc2)nc2ccccc21	i	i	i	i	i
CC1=C/C(=N\N=C2\NC(=O)C(CC(=O)Nc3ccc(C(=O)O)cc3)S2)CC(C)(C)C1 (centres undefined)	nt	103.2	nt	nt	nt
COC(=O)c1cc2c(=O)n3ccccc3nc2n(C)c1=N	i	i	i	31.7	nt
CC1=NNC(=O)C1C(c1ccccc1)C(C#N)C#N (centres undefined)	2.2	nt	nt	nt	i
COc1ccc(CC(=O)Nc2sc3c(c2C#N)CCCC3)cc1	nt	i	nt	nt	nt
Cc1ccc(Cl)cc1N1CCN(C(=O)c2ccc(NS(=O)(=O)c3c(C)noc3C)cc2)CC1	i	i	71	i	i
Cn1c(Cc2cccs2)nnc1SCc1nc2ccccc2[nH]1	2	i	i	i	i
CC(=O)Oc1cc(C)cc2oc(=O)c(Cc3ccccc3)c(C)c12	nt	i	nt	nt	nt
CC(=O)c1cccc(NC(=O)COc2ccc(C)cc2C)c1	nt	i	nt	nt	nt
CCOC(=O)c1c(-c2ccc(C)o2)csc1NC(=O)CSc1ncn[nH]1	2.2	nt	nt	nt	i
CCCCCC(=O)N1CCCC(c2nc(-c3ccc(OC)cc3)no2)C1 (centres undefined)	i	nt	nt	nt	i
COc1ccc(CCNC(=O)Nc2ccc(Cl)c(Cl)c2)cc1	nt	i	nt	nt	nt
Brc1ccc(CSc2nnc(-c3cnccn3)n2Cc2ccco2)cc1	i	i	64.2	i	i
COc1cccc(C(=O)N/N=C/c2cn[nH]c2-c2ccc(OC)cc2OC)c1	2.2	nt	nt	nt	i
Cc1nnc(N2C(=O)C3CCC(C)(C2=O)C3(C)C)s1 (centres undefined)	nt	i	nt	nt	nt
SMILES	PLAP act	HePTP inhibitor	Ecoli tolC	AP complement	E coli WT exp
Cc1nn(CCC(=O)NNC(=S)NCC(C)C)c(C)c1Br	2.5	nt	nt	nt	i
CC(C)(C)c1ccc(S(=O)(=O)N/N=C/C=C/c2ccco2)cc1	nt	i	nt	nt	nt
COc1ccccc1OCC(=O)N1CCN(c2ccccc2OC)CC1	i	i	i	i	i
COC(=O)c1cc2c(=O)n3ccccc3nc2n(Cc2cccnc2)c1=N	nt	i	i	i	nt
O=C(CC1S/C(=N\N=C\c2ccccc2)NC1=O)Nc1ccc(C(=O)O)cc1 (centres undefined)	nt	103.7	nt	nt	nt
CCCc1cc(C(=O)Nc2cc(OC)c(Cl)cc2OC)no1	i	i	i	i	i
COC(=O)c1ccccc1NC(=O)CSc1nnnn1C1CCCCC1	i	i	i	i	i
COc1cc(C(=O)N2CCN(S(=O)(=O)c3ccccc3)CC2)cc(OC)c1OC	nt	i	nt	nt	nt
C=CCSc1n[nH]c(-c2ccc(OCCC)cc2)n1	i	i	i	i	i
CCc1ccc2oc(=O)cc(CN(C)Cc3ccccc3)c2c1	i	i	100.0	i	i
O=C(CSc1nc2ccccc2n1Cc1ccccc1)N/N=C/c1ccc([N+](=O)[O-])cc1	nt	86	nt	nt	nt
O=c1ccsn1Cc1ccccc1	i	i	99.7	i	100.0
Cc1cc(C)nc(NS(=O)(=O)c2ccc(NC(=S)Nc3ccccc3)cc2)n1	nt	i	nt	nt	nt
Cc1cc(Nc2cccc(C(F)(F)F)c2)n2nc(C)nc2n1	i	i	i	i	i
O=C(/C=C/c1ccc(/C=C/C(=O)c2cccc(N3C(=O)C=CC3=O)c2)cc1)c1cccc(N2C(=O)C=CC2=O)c1	nt	i	nt	nt	nt
Cc1cc(N2CCOCC2)c2c(N)ccc(C)c2n1	nt	i	nt	nt	nt
CCOC(=O)C(=O)Nc1c(O)c2ccccc2[nH]c1=O	nt	i	nt	nt	nt
Cc1cc(N2CCCCC2)nc2ccc(NC(=O)CCC(=O)NCCC(C)C)cc12	2.2	nt	nt	nt	i
Cc1ccc(Nc2nc(CSc3nnnn3-c3ccccc3)cs2)cc1	i	i	94.2	i	i
O=C1NC(=O)N(c2ccccc2F)C(=O)/C1=C/c1ccc(I)o1	nt	67.3	nt	nt	nt
Cc1[nH]n2c(=O)cc(C(C)C)nc2c1-c1ccccc1	i	i	i	i	i
Cn1c(O)c(N=NC(=O)COc2ccc3ccccc3c2)c2ccccc21	nt	i	nt	nt	nt
CCc1ccc(OCC(=O)Nc2ccc(-c3nc4cc(C)c(C)cc4o3)c(O)c2)cc1	nt	i	nt	nt	nt
COc1ccccc1NC(=S)NNC(=O)c1cc(C)n(C)n1	2.8	nt	nt	nt	i
CCOC(=O)c1ccc(NC(=O)CSc2nc(SC)ns2)cc1	i	i	100	i	i
SMILES	PLAP act	HePTP inhibitor	Ecoli tolC	AP complement	E coli WT exp
Cc1cc(NC(=O)CSc2nc3ccc(Cl)cc3[nH]2)no1	2.7	nt	nt	nt	i
Cc1oc2c(CN3CCCC3)c(O)ccc2c(=O)c1-c1ccc(Br)cc1	i	i	77	i	i
O=C(CCn1c(=S)[nH]c2ccccc2c1=O)NCCCN1CCOCC1	i	nt	nt	nt	i
N#Cc1c(N)oc(-c2ccc3c(c2)OCO3)c1-c1ccc2c(c1)OCO2	i	i	72.3	i	i
Cc1ccc(C)c(N(CC(=O)NCc2ccc(Cl)cc2)S(=O)(=O)c2ccccc2)c1	nt	i	nt	nt	nt
COc1ccc(OC)c(S(=O)(=O)NCc2cn3cccc(C)c3n2)c1	nt	nt	i	nt	nt
C/C(=N\NC(=O)c1ccco1)c1ccc(Br)cc1	nt	i	nt	nt	nt
O=C(NCc1ccc2c(c1)OCO2)c1ccc(COc2cccc(Cl)c2)o1	i	i	79	i	i
CCOc1ccccc1NC(=O)c1cc(CC(C)C)oc1C	i	i	75	i	i
CCCCN(CC)S(=O)(=O)c1ccc(C(=O)Nc2nnc(COC)o2)cc1	i	i	88.3	i	i
Cc1ccc(S(=O)(=O)CCC(=O)c2ccc(O)cc2O)cc1	i	i	i	i	50.0
Oc1ccc(Cl)cc1-c1cc(-c2ccc(Br)cc2)n[nH]1	nt	i	nt	nt	nt
O=C(N/N=C/c1ccccc1F)c1cc(Br)ccc1O	nt	i	nt	nt	nt
CCC(Sc1nc2ccccc2[nH]1)C(=O)Nc1cc(C)on1 (centres undefined)	2.1	i	i	i	i
CC1CCc2cc(F)ccc2N1C(=O)c1cc2nc(-c3ccco3)cc(C(F)(F)F)n2n1 (centres undefined)	i	i	63	i	i
COc1cc(/C=C2/SC(=S)NC2=O)ccc1OS(=O)(=O)c1ccccc1[N+](=O)[O-]	nt	58.8	nt	nt	nt
Cc1csc(NC(=O)CSc2ncnc3c2cnn3-c2ccccc2Cl)n1	i	i	61	i	i
c1ccc(Nc2nc3ccccc3[nH]2)nc1	2.2	i	i	i	i

Screening data deposited in PubChem by several laboratories.
